Screens deposited in PubChem BioAssay by several laboratories.
The list is not random: actives were taken first. Their share in the collection is about 4.3%.
B2AR ag – beta2AR agonists driving receptor internalization, primary screen, cell-based, FAP fluorogen, flow cytometry. hit rate 0.43% among 340,000. response, % (test concentration not listed). Am2.2-beta2AR cells;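 active means response above a set limit, near 3 SD of response in nonfluorescent compounds, cut at about 42% in these data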
m5-HT2A agonist – mouse Htr2a agonists via beta-arrestin recruitment, primary screen, cell-based, luminescence | AID 624169, 2012 | CHO-K1 mHTR2A beta-arrestin complementation; percent of 30 µM serotonin response | 5-hydroxytryptamine receptor 2A (Mus musculus), P35363 | hit rate 0.66% among 360,000 | activation, % at 7.6 µM;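 active means activation above a run cutoff, the mean activation of all tested compounds plus 3 SD, cut at about 14% in these data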;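 further: 0% = plate median of compound wells and 100% = 30 µM serotonin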
MC4R antagonist – MC4R antagonists of cAMP signaling, primary screen, cell-based, TR-FRET, antagonist arm of biased-ligand search. Melanocortin receptor 4 (Homo sapiens), P32245. MC4R-expressing cells, MTII-stimulated cAMP, LANCE TR-FRET. inhibition, % at 6.5 µM. hit rate 0.48% among 360,000. AID 540295, 2011;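 active means inhibition above its plate's cutoff, the mean of tested wells on that plate plus 3 SD, cut at about 29% in these data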;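 further: 0% = Melanotan II alone and 100% = Melanotan II plus saturating MCL0020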
Target sequence (P32245 whole entry, looked up): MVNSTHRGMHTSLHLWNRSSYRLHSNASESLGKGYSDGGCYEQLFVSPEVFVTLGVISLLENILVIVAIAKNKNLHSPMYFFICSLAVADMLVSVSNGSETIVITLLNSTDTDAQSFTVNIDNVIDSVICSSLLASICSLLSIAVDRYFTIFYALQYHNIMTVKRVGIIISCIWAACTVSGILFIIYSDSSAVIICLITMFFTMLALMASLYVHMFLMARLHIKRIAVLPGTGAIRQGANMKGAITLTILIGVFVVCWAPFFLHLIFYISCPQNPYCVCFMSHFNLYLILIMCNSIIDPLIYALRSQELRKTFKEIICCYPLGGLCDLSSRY
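Material – human MC4R-expressing U2OS cells · Repeats – no replicates · Detection – TR-FRET with Eu-cAMP and labeled anti-cAMP, 671 nm · Times – compound 30 min, challenge 1 h, detection 1 h · Compound – single nominal compound dose of 6.5 µM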
MC4R barr agon – MC4R agonists recruiting beta-arrestin, primary screen, cell-based, luminescence, agonist arm of biased-ligand search. activation, % at 8.9 µM. Melanocortin receptor 4 (Homo sapiens), P32245. hit rate 0.98% among 360,000. U2OS MC4R beta-arrestin complementation; percent of melanotan II response, DMSO zero;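 active means activation above a per-plate cutoff, the mean activation of sample wells on that plate plus 3 SD, cut at about 8% in these data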
TAAR1 antagonist – human TAAR1 antagonists, primary screen, Fluo-8 calcium fluorescence, CHO RD-HGA16 cells | antagonist | hit rate 1.5% among 360,000 | Trace amine-associated receptor 1 (Homo sapiens), Q96RJ0 | inhibition, % at 3 µM;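 active means inhibition above a per-plate cutoff, the mean inhibition of test compounds on that plate plus 3 SD, cut at about 49% in these data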;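 further: 0% = DMSO plus EC80 beta-PEA response and 100% = DMSO alone without agonist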
Target sequence (Q96RJ0 whole entry, looked up): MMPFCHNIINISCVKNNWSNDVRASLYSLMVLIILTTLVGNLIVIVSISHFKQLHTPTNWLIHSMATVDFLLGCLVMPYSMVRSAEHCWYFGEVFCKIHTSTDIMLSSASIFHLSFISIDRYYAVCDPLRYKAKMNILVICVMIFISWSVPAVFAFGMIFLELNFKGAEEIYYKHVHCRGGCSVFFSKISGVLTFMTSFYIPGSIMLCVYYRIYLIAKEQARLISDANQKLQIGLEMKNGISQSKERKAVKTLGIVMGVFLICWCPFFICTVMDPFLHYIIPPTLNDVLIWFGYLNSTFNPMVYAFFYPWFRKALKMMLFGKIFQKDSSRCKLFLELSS
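Material: RD-HGA16 CHO cells with stable hTAAR1 and Gα16; Dosing: single nominal final test compound concentration of 3 µM; Schedule: seeding 17-24 h prior, 75-min 37 °C, 30-min RT dye loading; Detection: kinetic Fluo-8 calcium fluorescence measurement; Measure: % inhibition from peak post-agonist over basal fluorescence ratio; Benchmarks: vehicle and agonist controls.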
TAAR1 ag – human TAAR1 agonists, primary screen, Fluo-8 calcium fluorescence, CHO RD-HGA16 cells. vehicle wells 0%, saturating PEA agonist 100%. activation, % at 3 µM. hit rate 0.99% among 360,000. AID 624467, 2012;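 active means activation above the mean activation of all test compounds in the run plus 3 SD, cut at about 38% in these data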
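Repeats: no replicates (n 1) | Material: CHO-derived RD-HGA16 cells with stable Gα16 and human TAAR1 | Technique: Kinetic Fluo-8 calcium fluorescence | Schedule: 17-24 h seeding, 75 min 37 °C dye, 30 min RT | Evaluation: % activation from peak over basal fluorescence ratio, DMSO-to-PEA scaled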
TAAR1 ag conf – human TAAR1 agonists, retest of hits, confirmation, Fluo-8 calcium fluorescence, CHO RD-HGA16 cells | scaled: DMSO 0%, maximal phenethylamine 100% | hit rate 82% among 2,400 | AID 651783, 2012 | activation, % at 3 µM | shares compounds with TAAR1 ag;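 active means activation above a cutoff set at the run's mean compound activation plus 3 SD, cut at about 39% in these data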
Ga16 nonsel ag – nonselective calcium mobilization agonists, CHO-Ga16 cells, counter-screen for hTAAR1 agonist project, cell-based, fluorescence, CHO-Ga16 parental line. shares compounds with TAAR1 ag. Fluo-8 calcium fluorescence; normalized to maximal ATP response, DMSO zero. activation, % at 3 µM. hit rate 50% among 2,400. AID 651787, 2012;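 active means activation above the run cutoff, the mean activation over all tested wells plus 3 SD, cut at about 12% in these data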;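 further: 0% = DMSO wells and 100% = maximal ATP response on the peak over basal ratio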
TAAR1 desens – TAAR1 desensitization by agonist hits, confirmation, counter-screen for TAAR1 agonist project, cell-based, fluorescence, tachyphylaxis; shares compounds with TAAR1 ag; inhibition, % at 3 µM; hit rate 46% among 2,400; CHO RD-HGA16 hTAAR1, Fluo-8 calcium, beta-PEA response inhibition; AID 651951, 2012;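 active means inhibition above the run cutoff, the mean inhibition of all test compounds plus 3 SD, cut at about 49% in these data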;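 further: beta-PEA stimulus applied at its EC80; loss of beta-PEA calcium signal after compound pretreatment read as receptor desensitization; 0% = DMSO with beta-PEA at EC80 and 100% = DMSO alone without agonist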
Ga16 nonsel ant – inhibition of ATP-evoked calcium response in CHO-Ga16 cells, counter-screen for TAAR1 agonist project, cell-based, fluorescence. shares compounds with TAAR1 ag. CHO-Ga16 ATP-induced calcium, Fluo-8 fluorescence. inhibition, % at 3 µM. hit rate 39% among 2,400;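 active means inhibition above the plate's mean compound inhibition plus 3 SD, computed per plate, cut at about 22% in these data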;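 further: 0% = EC80 ATP with DMSO and 100% = DMSO wells without ATP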
Active calls of the source: *; · = no result shown; + = active, no number.

SMILES	B2AR ag	m5-HT2A agonist	MC4R antagonist	MC4R barr agon	TAAR1 antagonist	TAAR1 ag	TAAR1 ag conf	Ga16 nonsel ag	TAAR1 desens	Ga16 nonsel ant
CCN(c1ccccc1)S(=O)(=O)c1ccc(OC)c(NC(=O)c2ccc(=O)[nH]c2)c1	3	3	-2	0	-17	4	·	·	·	·
COc1ccc(/C(N)=N/OC(=O)c2cccc([N+](=O)[O-])c2C)cc1OC	1	0	0	-2	·	·	·	·	·	·
CCCCN1CC(COCc2ccccc2)Oc2cccc(N3CCCCC3)c2S1(=O)=O (configuration not stated)	·	·	·	·	-35	-1	·	·	·	·
COc1ccc(NC(=O)C2=CC(c3ccc(C)cc3)=NS(=O)(=O)N2C)cc1OC	4	-3	0	-1	1	4	·	·	·	·
O=C(Nc1ccncc1)Nc1ccc(Cl)cc1	9	2	0	0	50*	65*	91*	17*	84*	21
Cc1cnc(NC(=O)CCCSc2nc3ccccc3s2)s1	-3	4	8	3	61*	53*	9	2	2	4
CC1CC(C)(C)N2C(=O)C3(Nc4ccccc4S3)c3cccc1c32 (configuration not stated)	-4	-3	-2	2	·	·	·	·	·	·
CCCc1ccc2oc(C(=O)N3CCN(C4CCS(=O)(=O)C4)CC3)c(C)c2c1 (configuration not stated)	-11	-4	15	-2	-42	0	·	·	·	·
CCn1c(=O)c2sccc2n(Cc2ccc(C)cc2)c1=O	-4	7	-2	0	2	-1	·	·	·	·
OCC1OC(n2cnc3c(NCCc4ccccc4)ncnc32)C(O)C1O (configuration not stated)	-23	3	16	0	38	70*	75*	3	65*	6
Cc1ccc(-n2nc3c(=O)n(CC(=O)NCCc4ccccc4C)nc(C)c3c2C)cc1	7	-1	-4	-1	·	·	·	2	·	7
O=c1cc(N/N=C/c2ccccc2)[nH]c(=O)[nH]1	4	-1	3	0	31	58*	84*	15*	90*	7
CCOc1cc(/C=C2/C(=O)NN(c3cccc(Cl)c3)C2=O)ccc1O	8	3	13	-1	-13	53*	62*	18*	17	11
Cc1cccc(OCC(=O)NNC(=O)c2cc3ccccc3oc2=O)c1	3	-2	10	0	10	64*	84*	18*	36	2
CC(C)C[C@H](NS(=O)(=O)c1ccc(F)cc1F)C(=O)N1CCC[C@H]1C(=O)NCc1ccccc1	·	·	·	·	1	0	·	·	·	·
Cc1cccc(C2=CC(=O)CC(C)(C)C2=O)c1	·	·	·	·	-9	5	·	·	·	·
O=S1(=O)CCN(C2CC2)CC1	·	4	3	-1	-4	2	·	·	·	·
O=S(=O)(Nc1cccnc1)c1ccc(C2CCCCC2)cc1	2	2	2	-1	24	56*	71*	28*	48	31*
COc1ccc(C(c2nnnn2C2CCCC2)N2CCN(C3CCCC3)CC2)cc1OC (configuration not stated)	-2	-5	0	1	-9	2	·	·	·	·
CC(=O)CCN1CCSCCS1(=O)=O	·	·	·	·	9	0	·	·	·	·
Cc1cc(C(=O)CCC(=O)N(C)CC2COc3ccccc3O2)c(C)s1 (configuration not stated)	·	-10	12	-1	-14	2	·	·	·	·
CCN(CC)c1ccc2cc(-c3nc(-c4ccc(OC)cc4)cs3)c(=O)oc2c1	·	·	·	·	105*	451*	355*	606*	89*	96*
O=C(N=Nc1c(O)n(C2OC(=O)c3ccccc32)c2ccccc12)c1ccc(O)cc1 (configuration not stated)	-2	9	7	0	35	71*	8	8	14	19
OCCNc1nc(Nc2cccc(O)c2)nc2ccccc12	7	4	21	-3	84*	97*	101*	1	98*	7
CCC1=NN2C(=N)/C(=C/c3cc(C)n(Cc4ccccc4)c3C)C(=O)N=C2S1	0	-1	9	-1	91*	104*	104*	72*	95*	77*
N#Cc1c(NC(=O)c2ccc([N+](=O)[O-])o2)sc2c1CCC2	11	-10	-4	-1	-20	11	·	·	·	·
O=C(N/N=C/c1ccncc1)c1nc2ccccc2c(=O)[nH]1	7	6	9	1	-40	62*	2	1	9	9
O=C(CN1c2cccc3cccc(c23)S1(=O)=O)Nc1ccccc1F	4	-9	4	-1	-1	0	·	·	·	·
Cc1ccc(C)c(NC(=O)N2CCc3ccccc3C2)c1	-4	4	11	-2	-5	86*	73*	5	33	7
O=C1c2cccc3c(O)ccc(c23)C(=O)N1c1ccc(Cl)cc1	-110	-6	19	0	59*	235*	129*	121*	75*	70*
